Laboratory results published in ChEMBL document CHEMBL4422682, “Synthesis and urease inhibitory potential of benzophenone sulfonamide hybrid in vitro and in silico” (Bioorg Med Chem, 2019).

Assays:
[1] = target: T1, Bacterial urease (Bacteria, UniProt Q03282+Q03283+Q03284); experiment: (§1) Inhibition of bacterial urease using urea as substrate preincubated for 15 mins followed by substrate addition […]; assay type: protein-complex assay
T1 sequence (Q03282 whole entry): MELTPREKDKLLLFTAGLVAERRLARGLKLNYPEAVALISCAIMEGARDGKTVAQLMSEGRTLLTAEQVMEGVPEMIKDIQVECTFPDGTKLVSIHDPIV
T1 sequence (Q03283 whole entry): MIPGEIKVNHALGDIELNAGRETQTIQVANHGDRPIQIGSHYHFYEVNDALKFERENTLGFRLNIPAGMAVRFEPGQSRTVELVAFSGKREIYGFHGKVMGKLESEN
T1 sequence (Q03284 whole entry): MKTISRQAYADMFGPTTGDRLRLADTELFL
Method in brief: (§2)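 Compounds preincubated with urease (1 U/well) for 15 min at 30 °C. Urea (100 mM, as added) introduced and incubation continued at 30 °C. Ammonia formed was detected by the Weatherburn phenol-hypochlorite method: alkaline reagent (0.5% w/v NaOH, 0.1% NaOCl) and phenol reagent (1% w/v phenol, 0.005% w/v nitroprusside) were added, then 50 min at 30 °C. Absorbance read at 630 nm on a plate reader.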

[2] = target: Bacterial urease (Bacteria, UniProt Q03284); experiment: as §1; assay type: protein-complex assay; method in brief: as §2
[3] = target: T2, Urease (Canavalia ensiformis, UniProt P07374); experiment: Inhibition of jack bean urease assessed as reduction in ammonia production using urea as substrate after 30 mins by indophenol method; method in brief: as §2
[4] = target: T2, Urease; experiment: Inhibition of jack bean urease using urea as substrate preincubated for 15 mins followed by substrate addition and measured after 10 mins by ELISA; method in brief: as §2
[5] = target: Bacterial urease (Bacteria) (UniProt Q03282+Q03283+Q03284); experiment: Potency index, ratio of acetohydroxamic acid IC50 to test compound IC50 for bacterial urease; assay type: protein-complex assay
Method in brief: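 Spectrophotometric urease inhibition assay underlying the IC50s in the ratio, for test compounds and acetohydroxamic acid. Compound pre-incubated with urease (1 U/well) at 30 °C for 15 min. Urea (100 mM) was added and incubation continued at 30 °C. Phenol–nitroprusside and alkaline hypochlorite reagents were added, then 50 min at 30 °C. Ammonia was measured by the Weatherburn method, with absorbance change at 630 nm.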

T2 sequence (P07374 whole entry): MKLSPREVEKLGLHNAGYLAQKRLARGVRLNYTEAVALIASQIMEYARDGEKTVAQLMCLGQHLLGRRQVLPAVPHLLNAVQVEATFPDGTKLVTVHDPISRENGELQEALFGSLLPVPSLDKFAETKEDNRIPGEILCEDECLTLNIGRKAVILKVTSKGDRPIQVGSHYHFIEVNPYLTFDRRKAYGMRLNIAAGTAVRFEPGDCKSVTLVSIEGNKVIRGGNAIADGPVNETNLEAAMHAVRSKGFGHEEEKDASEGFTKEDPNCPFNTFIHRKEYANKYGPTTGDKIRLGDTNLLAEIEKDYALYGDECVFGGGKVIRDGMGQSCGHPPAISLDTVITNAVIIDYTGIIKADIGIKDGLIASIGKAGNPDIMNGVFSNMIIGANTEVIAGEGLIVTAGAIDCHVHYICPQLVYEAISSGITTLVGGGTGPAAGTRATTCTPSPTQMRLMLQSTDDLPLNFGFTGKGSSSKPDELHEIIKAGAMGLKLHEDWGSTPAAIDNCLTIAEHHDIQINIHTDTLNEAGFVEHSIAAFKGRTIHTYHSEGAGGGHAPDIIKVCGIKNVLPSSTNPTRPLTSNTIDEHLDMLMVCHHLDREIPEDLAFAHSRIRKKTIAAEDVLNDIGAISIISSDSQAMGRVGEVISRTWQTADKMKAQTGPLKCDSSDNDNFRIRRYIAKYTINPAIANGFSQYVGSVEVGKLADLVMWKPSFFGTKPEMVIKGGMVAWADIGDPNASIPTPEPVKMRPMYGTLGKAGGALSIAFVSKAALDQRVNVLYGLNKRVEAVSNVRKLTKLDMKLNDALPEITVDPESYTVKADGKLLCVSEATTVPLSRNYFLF

| Compound | IC50 [1] | IC50 [2] | also measured |
| --- | --- | --- | --- |
| Cc1cc(S(=O)(=O)NN=C(c2ccccc2)c2ccccc2)c(C)cc1Cl | Not Active |  |  |
| O=[N+]([O-])c1cc(S(=O)(=O)NN=C(c2ccccc2)c2ccccc2)ccc1Cl | Not Active |  |  |
| O=S(=O)(N/N=C(\c1ccccc1)c1ccc(O)cc1)c1ccc(Cl)cc1Cl |  | 18 µM |  |
| NS(=O)(=O)c1ccc(CCNC=C2C(=O)NC(=S)NC2=O)cc1 |  |  | IC50 [3]: 11.5 µM |
| CC(=O)Nc1ccc(S(=O)(=O)Nc2ccc(Br)cc2)cc1 |  |  | IC50 [4]: 62.4 µM |
| O=S(=O)(N/N=C(\c1ccccc1)c1ccc(O)cc1)c1cc(Cl)c(Cl)cc1Cl |  | 57.9 µM |  |
| O=S(=O)(NN=C(c1ccccc1)c1ccccc1)c1cc(Cl)cc(Cl)c1O |  | 71.6 µM |  |
| O=[N+]([O-])c1cccc(S(=O)(=O)NN=C(c2ccccc2)c2ccccc2)c1Cl | Not Active |  |  |
| CN(C)c1cccc2c(S(=O)(=O)N/N=C(\c3ccccc3)c3ccc(O)cc3)cccc12 |  | 5.7 µM |  |
| Oc1ccc(/C(=N/NC(=S)Nc2cccc(Br)c2)c2ccccc2)cc1 |  |  | IC50 [4]: 8.7 µM |
| CN(C)c1cccc2c(S(=O)(=O)NN=C(c3ccccc3)c3ccccc3)cccc12 |  | 72.2 µM |  |
| COc1ccc(S(=O)(=O)NN=C(c2ccccc2)c2ccccc2)c(OC)c1 | Not Active |  |  |
| CCCCS(=O)(=O)NN=C(c1ccccc1)c1ccccc1 | Not Active |  |  |
| O=S(=O)(NN=C(c1ccccc1)c1ccccc1)c1ccccc1Cl | Not Active |  |  |
| O=S(=O)(NN=C(c1ccccc1)c1ccccc1)c1ccc(Cl)cc1 |  | 66.1 µM |  |
| COc1ccc(S(=O)(=O)NN=C(c2ccccc2)c2ccccc2)cc1 | Not Active |  |  |
| COc1ccc(S(=O)(=O)N/N=C(\c2ccccc2)c2ccc(O)cc2)cc1 |  | 14.5 µM |  |
| O=[N+]([O-])c1cccc(S(=O)(=O)N/N=C(\c2ccccc2)c2ccc(O)cc2)c1 |  | 13.7 µM |  |

| Compound | IC50 [1] | IC50 [2] | also measured |
| --- | --- | --- | --- |
| O=S(=O)(NN=C(c1ccccc1)c1ccccc1)c1cc(Cl)c(Cl)cc1Cl | Not Active |  |  |
| O=S(=O)(NN=C(c1ccccc1)c1ccccc1)c1ccc2ccccc2c1 | Not Active |  |  |
| O=S(=O)(N/N=C(\c1ccccc1)c1ccc(O)cc1)c1ccccc1 |  | 16.3 µM |  |
| O=[N+]([O-])c1ccc(S(=O)(=O)N/N=C(\c2ccccc2)c2ccc(O)cc2)cc1 |  | 3.9 µM | Ratio IC50 [5]: 10 |
| O=S(=O)(NN=C(c1ccccc1)c1ccccc1)c1ccccc1 | Not Active |  |  |
| O=[N+]([O-])c1ccc(NC(=S)N/N=C(\c2ccccc2)c2ccc(O)cc2)cc1 |  |  | IC50 [4]: 26.1 µM |
| CS(=O)(=O)N/N=C(\c1ccccc1)c1ccc(O)cc1 |  | 43.4 µM |  |
| O=[N+]([O-])c1ccc(S(=O)(=O)NN=C(c2ccccc2)c2ccccc2)c([N+](=O)[O-])c1 |  | 69 µM |  |
| O=S(=O)(N/N=C(\c1ccccc1)c1ccc(O)cc1)c1cc(Cl)cc(Cl)c1O |  | 4.97 µM |  |
| O=[N+]([O-])c1ccc(S(=O)(=O)NN=C(c2ccccc2)c2ccccc2)cc1 | Not Active |  |  |
| Cc1ccc([N+](=O)[O-])cc1S(=O)(=O)NN=C(c1ccccc1)c1ccccc1 |  | 69 µM |  |
| O=S(=O)(N/N=C(\c1ccccc1)c1ccc(O)cc1)c1ccccc1Cl |  | 16.9 µM |  |
| O=S(=O)(N/N=C(\c1ccccc1)c1ccc(O)cc1)c1cc(Cl)ccc1Cl |  | 31.2 µM |  |
| CC(=O)NO [ACETOHYDROXAMIC ACID] |  | 29.2 µM |  |
| O=[N+]([O-])c1ccccc1S(=O)(=O)NN=C(c1ccccc1)c1ccccc1 | Not Active |  |  |
| O=S(=O)(NN=C(c1ccccc1)c1ccccc1)c1ccc(Cl)cc1Cl | Not Active |  |  |
| O=S(=O)(CCCl)N/N=C(\c1ccccc1)c1ccc(O)cc1 |  | 55 µM |  |
| O=[N+]([O-])c1cccc(S(=O)(=O)NN=C(c2ccccc2)c2ccccc2)c1 | Not Active |  |  |
